ChEMBL document CHEMBL1123471, “Dopamine receptor agonists: 3-allyl-6-chloro-2,3,4,5-tetrahydro- 1-(4-hydroxyphenyl)-1H-3-benzazepine-7,8-diol and a series of related 3-benzazepines” (J Med Chem, 1986)
pEC50: −log10 of the molar value. Counter-ions that a name gives are not always drawn.

Assays:
Assay type in all cases: functional, organism-based; call rule not given here
[1] = species: Oryctolagus cuniculus; experiment: Inhibition of the constrictor response to electrical stimulation in rabbit ear artery.
Summary of the method: (§1)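 Isolated perfused rabbit ear artery in Krebs-Henseleit (95% O2/5% CO2, 35 °C, pH 7.4), stabilized ≥1 h. Sympathetic nerves field-stimulated every 4 min (0.7-ms pulses, 75 V, 10-15 Hz trains of 300-500 ms). Compound superfused at increasing concentrations, 4 min each. Read-out is the rise in perfusion pressure; IC50 from least-squares curves.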

[2] = species: Rattus norvegicus; experiment: Concentration necessary to cause 50% increase in cAMP formation(by adenylate cyclase) relative to the maximum increase caused by the compound
Summary of the method: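 Rat caudate homogenate (male Charles River rats, 225-300 g), made at 0 °C in 50 mM Tris-maleate pH 7.4 with 2 mM EGTA; incubated with test compound at increasing concentrations, 2 mM MgSO4, 5 mM aminophylline, and [14C]ATP (final 0.65 mM) for 3 min at 30 °C. [14C]cAMP isolated on alumina/Dowex columns and counted; quadruplicates; least-squares dose-response curves.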

[3] = species: Oryctolagus cuniculus; experiment: Concentration necessary to inhibit 50% of the constrictor response to electrical stimulation in rabbit ear artery; I=Inactive; summary of the method: as §1

Compound	pEC50 [1]	pEC50 [2]	EC50 [3]
Oc1cc2c(cc1O)CCNCC2	7.92		
NC1CCc2cc(O)c(O)cc2C1 (stereo not given)	7.77		
CN1CCc2cccc3c2[C@H]1Cc1ccc(O)c(O)c1-3 [APOMORPHINE]	7.36		
Oc1ccc(C2CNCCc3c2cc(O)c(O)c3Cl)cc1 (stereo not given) [FENOLDOPAM MESYLATE]	6.00	7.24	
CCCN(CCC)CCc1ccc(O)c2c1CC(=O)N2 [SKF-89124A]	8.70		
NCCc1ccc(O)c(O)c1 [DOPAMINE]	7.42		
CCCN(CCC)CCc1ccc(O)c(O)c1	7.22		
CCCCN(CCC)CCc1ccc(O)c(O)c1	7.32		

Next, values leading:

pEC50 [1]	pEC50 [2]	EC50 [3]	Compound
6.91	7.82		C=CCN1CCc2c(cc(O)c(O)c2Cl)C(c2ccc(O)cc2)C1 (stereo not given)
5.00			C/C=C/CN1CCc2c(cc(O)c(O)c2Cl)C(c2ccc(O)cc2)C1 (stereo not given)
6.00	6.26		CCCN1CCc2c(cc(O)c(O)c2Cl)C(c2ccc(O)cc2)C1 (stereo not given)
5.77	5.96		Oc1ccc(C2CN(CC3CC3)CCc3c2cc(O)c(O)c3Cl)cc1 (stereo not given)
6.30	6.00		OCCN1CCc2c(cc(O)c(O)c2Cl)C(c2ccc(O)cc2)C1 (stereo not given)
6.12	6.90		C=CCN1CCc2c(cc(O)c(O)c2Cl)C(c2cccc(O)c2)C1 (stereo not given)
5.52	< 5.00		C=CCN1CCc2c(cc(O)c(O)c2Cl)[C@H](c2ccc(O)cc2)C1
5.57	6.19		C#CCN1CCc2c(cc(O)c(O)c2Cl)C(c2ccc(O)cc2)C1 (stereo not given)
< 5.00			OCC(O)CN1CCc2c(cc(O)c(O)c2Cl)C(c2ccc(O)cc2)C1 (stereo not given)
7.05	~5.00		CN1CCc2c(cc(O)c(O)c2Cl)C(c2ccc(O)cc2)C1 (stereo not given)
		Not Active	Oc1ccc(C2CN(C/C=C/c3ccccc3)CCc3c2cc(O)c(O)c3Cl)cc1 (stereo not given)
7.08	8.05		C=CCN1CCc2c(cc(O)c(O)c2Cl)[C@@H](c2ccc(O)cc2)C1
